According to ChEMBL document CHEMBL1158347, “Substituted quinazolines, part 3. Synthesis, in vitro antitumor activity and molecular modeling study of certain 2-thieno-4(3H)-quinazolinone analogs” (2009):

Key:
Assay type in all cases: functional
[1] = Growth inhibition of human leukemia cells after 48 hrs; conditions: Leukemia cell
Procedure, shortened: (§1)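 NCI in vitro disease-oriented human tumor cell line screen. Compounds passing a one-dose primary assay (MCF-7, NCI-H460, SF-268; pass = growth of any line reduced to 32% or less) were tested on the 60-line panel over a 5-log dose range. Compounds were dissolved in DMSO, with under 1% DMSO in final dilutions, and tested in duplicate at 6×10^4 cells/ml. Cells were incubated at 37 °C in 5% CO2 for 48 h, then diluted 10-fold in saline and counted with a Coulter counter, with counts corrected for dilution. Controls held PBS/DMSO at identical dilutions. GI50 was reported per line and as subpanel/full-panel mean-graph midpoint.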

NSCLC = experiment: Growth inhibition of human NSCLC cells after 48 hrs; procedure, shortened: as §1
[2] = Growth inhibition of human Colon cancer cells after 48 hrs; conditions: Cancer cell lines; procedure, shortened: as §1
[3] = Growth inhibition of human CNS cancer cells after 48 hrs; conditions: Cancer cell lines; procedure, shortened: as §1
[4] = Growth inhibition of human melanoma cells after 48 hrs; conditions: Melanoma cell; procedure, shortened: as §1
[5] = Growth inhibition of human ovarian cancer cells after 48 hrs; conditions: Cancer cell lines; procedure, shortened: as §1
[6] = Growth inhibition of human renal cancer cells after 48 hrs; conditions: Cancer cell lines; procedure, shortened: as §1
[7] = Growth inhibition of human prostate cancer cells after 48 hrs; conditions: Cancer cell lines; procedure, shortened: as §1
[8] = Growth inhibition of human breast cancer cells after 48 hrs; conditions: Cancer cell lines; procedure, shortened: as §1
CCRF-CEM = experiment: Growth inhibition of human CCRF-CEM cells after 48 hrs; procedure, shortened: as §1
HL-60(TB) = experiment: Growth inhibition of human HL-60(TB) cells after 48 hrs; conditions: HL-60, 48 h
Procedure, shortened: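 NCI 60-cell-line screen over a 5-log dose range. Compounds were dissolved in DMSO, final DMSO under 1%. Duplicate wells were seeded at 6×10^4 cells/ml, with PBS/DMSO vehicle controls at identical dilutions. Cells were incubated 48 h at 37 °C in humidified 5% CO2, diluted 10-fold in saline, and counted by Coulter counter with dilution correction. GI50 read-out.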

K562 = experiment: Growth inhibition of human K562 cells after 48 hrs; conditions: K562, 48 h; procedure, shortened: as §1
RPMI-8226 = experiment: Growth inhibition of human RPMI8226 cells after 48 hrs; conditions: RPMI-8226, 48 h; procedure, shortened: as §1
SF-539 = experiment: Growth inhibition of human SF539 cells after 48 hrs; conditions: SF-539, 48 h; procedure, shortened: as §1
SK-MEL-2 = experiment: Growth inhibition of human SK-MEL-2 cells after 48 hrs; conditions: SK-MEL-2, 48 h; procedure, shortened: as §1
UACC-257 = experiment: Growth inhibition of human UACC257 cells after 48 hrs; conditions: UACC-257, 48 h; procedure, shortened: as §1
MCF7 = experiment: Growth inhibition of human MCF7 cells after 48 hrs; conditions: MCF7, 48 h; procedure, shortened: as §1
[9] = read-out: LC50 (the source's name)

## O=c1c2cc(I)ccc2nc(-c2cccs2)n1O
[1]
  GI50: 34.3 µM
  TGI: > 100 µM
NSCLC
  GI50: 33.2 µM
  TGI: 91.2 µM
[2]
  GI50: 45.8 µM
  TGI: > 100 µM
[3]
  GI50: 33.2 µM
  TGI: 94.4 µM
[4]
  GI50: 57.3 µM
  TGI: 97.1 µM
[5]
  GI50: 32.1 µM
  TGI: 87.9 µM
[6]
  GI50: 49.8 µM
  TGI: > 100 µM
[7]
  GI50: 39.9 µM
  TGI: 98.4 µM
[8]
  GI50: 39.4 µM
  TGI: > 100 µM

## O=c1c2cc(I)ccc2nc(-c2cccs2)n1/N=C/c1ccccc1
[1]
  GI50: 63.4 µM
  TGI: > 100 µM
NSCLC
  GI50: > 100 µM
  TGI: > 100 µM
[2]
  GI50: > 100 µM
  TGI: > 100 µM
[3]
  GI50: > 100 µM
  TGI: > 100 µM
[4]
  GI50: 90.3 µM
  TGI: > 100 µM
[5]
  GI50: > 100 µM
  TGI: > 100 µM
[6]
  GI50: > 100 µM
  TGI: > 100 µM
[7]
  GI50: > 100 µM
  TGI: > 100 µM
[8]
  GI50: > 100 µM
  TGI: > 100 µM

## CC(=O)CC(=O)Nn1c(-c2cccs2)nc2ccc(I)cc2c1=O
[1]
  GI50: 38.5 µM
  TGI: > 100 µM
NSCLC
  GI50: 27.5 µM
  TGI: 86.4 µM
[2]
  GI50: 28.1 µM
  TGI: 90.9 µM
[3]
  GI50: 27.9 µM
  TGI: 89.1 µM
[4]
  GI50: 37.7 µM
  TGI: 85.3 µM
[5]
  GI50: 40.9 µM
  TGI: 93.6 µM
[6]
  GI50: 28.9 µM
  TGI: 85.1 µM
[7]
  GI50: 20.6 µM
  TGI: > 100 µM
[8]
  GI50: 24.9 µM
  TGI: 82.1 µM

## O=c1c2cc(I)ccc2nc(-c2cccs2)n1Nc1ccccc1
CCRF-CEM
  GI50: 51 µM
  TGI: > 100 µM
CCRF-CEM; [9]
  CC50: > 100 µM
HL-60(TB)
  GI50: 0.4 µM
  TGI: > 100 µM
HL-60(TB); [9]
  CC50: > 100 µM
K562
  GI50: 0.3 µM
  TGI: 23 µM
RPMI-8226
  GI50: 5 µM
  TGI: > 100 µM
RPMI-8226; [9]
  CC50: > 100 µM
SF-539
  GI50: 34 µM
  TGI: > 100 µM
SF-539; [9]
  CC50: > 100 µM
SK-MEL-2
  GI50: 0.3 µM
  TGI: 2 µM
UACC-257
  GI50: 32 µM
  TGI: > 100 µM
MCF7
  GI50: 2 µM
  TGI: > 100 µM
MCF7; [9]
  CC50: > 100 µM
[1]
  GI50: 12.7 µM
  TGI: 87.1 µM
NSCLC
  GI50: 8.6 µM
  TGI: 88 µM
[2]
  GI50: 6.5 µM
  TGI: 79.2 µM
[3]
  GI50: 16.3 µM
  TGI: 81.9 µM
[4]
  GI50: 8.5 µM
  TGI: 85.9 µM
[5]
  GI50: 8.6 µM
  TGI: 80.1 µM
[6]
  GI50: 19.7 µM
  TGI: 93.1 µM
[7]
  GI50: 1.61 µM
  TGI: > 100 µM
[8]
  GI50: 5.9 µM
  TGI: > 100 µM

## O=c1c2cc(I)ccc2nc(-c2cccs2)n1-c1ccc(S(=O)(=O)Nc2nccs2)cc1
[1]
  GI50: 54 µM
  TGI: > 100 µM
NSCLC
  GI50: 38.7 µM
  TGI: 89.5 µM
[2]
  GI50: 44.7 µM
  TGI: 94.6 µM
[3]
  GI50: 41.4 µM
  TGI: 87.7 µM
[4]
  GI50: 45.2 µM
  TGI: 84.8 µM
[5]
  GI50: 46.5 µM
  TGI: > 100 µM
[6]
  GI50: 34.2 µM
  TGI: 84.3 µM
[7]
  GI50: 32.9 µM
  TGI: > 100 µM
[8]
  GI50: 34.8 µM
  TGI: 88.3 µM
